Screening data from PubChem.
Arbovirus anti: antivirals against arbovirus infection, primary screen, cell-based, full library, 10K replicate subset; arbovirus infection cell-based antiviral screen; inhibition, % at 10 µM; hit rate 0.37% among 200,000; AID 1251, 2008; in the data active means inhibition above about 30%
ABCG2 inh: ABCG2 efflux pump inhibitors, primary screen, multiplex with ABCB1, IgMXP3 cells, flow cytometry. JC-1 efflux. hit rate 0.1% among 190,000. inhibition, % at 6.6 µM;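 active means inhibition above 80%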;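 further: 0% = DMSO and 100% = nicardipine control wells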
Target sequence (Q9UNQ0 whole entry, looked up): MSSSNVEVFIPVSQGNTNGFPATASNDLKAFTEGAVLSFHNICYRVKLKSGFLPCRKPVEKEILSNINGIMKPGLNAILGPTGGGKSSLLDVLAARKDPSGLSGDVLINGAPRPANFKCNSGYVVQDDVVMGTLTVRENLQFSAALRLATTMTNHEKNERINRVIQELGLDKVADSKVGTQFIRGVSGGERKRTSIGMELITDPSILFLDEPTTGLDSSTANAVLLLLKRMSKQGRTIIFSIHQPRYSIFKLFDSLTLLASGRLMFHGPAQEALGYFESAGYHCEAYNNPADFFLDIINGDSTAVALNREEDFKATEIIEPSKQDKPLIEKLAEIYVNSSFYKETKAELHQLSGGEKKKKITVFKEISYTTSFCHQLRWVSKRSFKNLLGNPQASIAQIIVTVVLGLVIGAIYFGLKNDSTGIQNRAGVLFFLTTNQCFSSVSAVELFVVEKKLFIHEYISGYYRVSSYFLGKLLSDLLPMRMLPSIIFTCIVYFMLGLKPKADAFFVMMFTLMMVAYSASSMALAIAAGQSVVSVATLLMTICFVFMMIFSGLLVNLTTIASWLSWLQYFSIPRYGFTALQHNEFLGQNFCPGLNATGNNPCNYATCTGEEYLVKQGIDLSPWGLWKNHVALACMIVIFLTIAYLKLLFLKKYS
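Assay system – ABCG2 IgMXP3 and barcoded ABCB1 CCRF-Adr cell mix · Input – 3 million cells/mL in well · Reagent – JC-1 fluorescent substrate · Compound – single test compound dose, 6.6 µM final · Timing – 10 min exposure at 25 °C with rotation, no wash · Detection – flow cytometry of retained JC-1 fluorescence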
Autophagy mod: autophagy modulators in MEF cells, primary screen, imaging, high-content, MEF GFP-LC3; MEF GFP-LC3 puncta imaging; test concentration mostly 10 µM; calls only at 10 µM (by protocol); hit rate 0.98% among 190,000; AID 463193, 2010;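 active means percentage of spot-positive cells more than 3 SD above its plate mean, without a fluorescence outlier flag or 80% toxicity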;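 further: spot-positive cell cutoff set from DMSO-treated cells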
MT stabilize HCS: microtubule stabilizers in HeLa cells, primary screen, imaging, high-content imaging. HeLa tubulin immunostaining HCS, 24 h; share of cells brighter than vehicle mean+2SD. % tubulin-high responders, % at 10 µM. hit rate 0.83% among 200,000. AID 2205, 2009;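 active means plate Z-score above 3 for both tubulin-high and condensed-nucleus cell shares, with cell loss under 80%, at 10 µM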;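 further: anti alpha tubulin signal scored within the nucleus-defined area of each cell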
bCat nuc transl: modulators of beta-catenin nuclear translocation, primary screen, imaging, HeLa cells, immunofluorescence, high-content. hit rate 0.3% among 190,000. nuclear translocation activity, % at 5 µM;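 active means nuclear translocation activity above 50% at 5 µM, with a well cell count of 50 or more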;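 further: per-cell ratio of nuclear to cytoplasmic median beta-catenin stain intensity; plate controls were DMSO negative control for no effect and GSK-3 inhibitor IX positive control for full effect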
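System: HeLa cells, endogenous beta-catenin; compound dosing: 5 µM primary single dose, 0.1% DMSO, 0.02–20 µM confirmation series; incubation: 24 h compound exposure at 37°C, 5% CO2; signal: beta-catenin immunofluorescence imaging with DAPI; evaluation: % activation, nuclear-to-cytoplasmic median beta-catenin signal ratio per cell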
ABCB1 block: ABCB1 efflux pump inhibitors, primary screen, cell-based, multiplex, flow cytometry, ABCG2 counter-screen; inhibition, % at 6.6 µM; hit rate 0.067% among 190,000; AID 1326, 2008; ATP-dependent translocase ABCB1 (Homo sapiens), P08183; CCRF-Adr cells, JC-1 efflux; in the data active means inhibition above about 40%;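 further: 0% = vehicle and 100% = reference inhibitor; higher value means more JC-1 retained so stronger ABCB1 efflux block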
* marks the source's active call; other numbers are inactive results; i = inactive; · = not tested or not shown; + = active, no number. In the library only some 2.1% were active in any assay of this set; here they are far more common.

SMILES | Arbovirus anti | ABCG2 inh | Autophagy mod | MT stabilize HCS | bCat nuc transl | ABCB1 block
CC(=O)c1cc2c(cc1NC(=O)C1CCC1)OCO2 | -3 | 4 | i | 3 | 2 | 1
Cc1cccc(-n2c(C)cc(/C=N/O)c2C)c1 | -1 | 6 | i | 5 | 0 | 1
O=C(CCc1ccccc1)NNC(=O)c1ccccc1Br | 5 | 2 | i | 2 | · | 0
O=c1oc(/C=C/c2ccco2)nc2sc3c(c12)CCC3 | 63* | 2 | i | 4 | -1 | 1
Cc1cccc(C)c1N1C(=O)CC(N(O)c2ccccc2)C1=O (stereo not given) | 1 | 2 | i | 7 | 4 | 0
Cc1cc(N2CCN(Cc3cn(C)nc3-c3cccc(Cl)c3)CC2)cc(C)n1 | -31 | 1 | i | 17 | 73* | 0
CC(=O)c1ccc(N2CCN(C(=S)Nc3ccccc3)CC2)cc1 | 10 | 9 | i | 1 | -3 | 0
Cc1ccc(NC2(c3nnnn3-c3c(C)cccc3C)CCCCC2)cc1 | 5 | 8 | + | 2 | 2 | 2
COc1ccc(-n2nnnc2-c2ccccc2)cc1 | -1 | 11 | + | 36* | · | 1
CC(C)n1nnnc1-c1cccc(Cl)c1 | -3 | 1 | i | 2 | -1 | 0
CCn1c2ccccc2c2cc(CNCc3ccc(OC)cc3OC)ccc21 | -33 | 2 | + | 4 | 7 | 1
COc1cccc(-c2nc(SCC(=O)Nc3nc(-c4ccccc4)c(C)s3)[nH]c(=O)c2C#N)c1 | 58* | -13 | i | 2 | 0 | -2
COc1ccc(-c2nn(-c3ccccc3)cc2/C=N/Nc2ccccn2)cc1 | -6 | 1 | i | 2 | 0 | 0
CCNc1ccc(C(=O)OCC)cc1NC(=O)c1cccc(N(C)C)c1 | -7 | 0 | i | 38* | 26 | 0
CC(=O)Nc1c(O)nc(SCC(=O)Nc2nnc(CC(C)C)s2)[nH]c1=O | -4 | 17 | + | 3 | -1 | 2
CN(C)Cc1nc2c(c(=O)[nH]1)C1(CCCCC1)Cc1ccccc1-2 | -17 | 3 | i | 5 | -5 | 0
CC(=O)N1CCN(CC(=O)Nc2cccc(S(=O)(=O)N3CCCCCC3)c2)CC1 | -2 | 8 | i | 1 | 0 | 2
O=C(Nc1ccc(Cl)cc1C(F)(F)F)C(Sc1nnc(-c2cccs2)o1)c1ccccc1 (stereo not given) | 4 | -4 | i | 14* | 33 | -1
O=C1CC(c2cccc([N+](=O)[O-])c2)c2cc3c(cc2N1)CCC3 (stereo not given) | -1 | 6 | i | 26* | 0 | 1
CC(C)=CCC/C(C)=C/CCC(C)NCCN1CCNCC1 (stereo not given) | -30 | 8 | + | 3 | 0 | 0
CN(C)c1ccc(-c2n[nH]c(=S)n2-c2ccccc2)cc1 | -1 | 1 | i | 5 | 0 | 0
COc1ccc([N+](=O)[O-])cc1NC(=O)COC(=O)Cc1cc(OC)c(OC)c(OC)c1 | 6 | 22 | i | 2 | · | 1
O=C(COC(=O)/C=C/c1ccccc1[N+](=O)[O-])Nc1ccc(OCc2ccccc2)cc1 | -9 | 2 | i | 1 | -7 | 0
CCn1ncc(C2=NOC(C(=O)Nc3c(C)n(C)n(-c4ccccc4)c3=O)C2)c1C (stereo not given) | 1 | 2 | i | 4 | 1 | 0
Cc1ccc(C(C(=O)NCc2ccco2)N(C(=O)CNC(=O)c2cccs2)c2c(C)cc(C)cc2C)cc1 (stereo not given) | -26 | 2 | + | 7 | 5 | 1
SMILES | Arbovirus anti | ABCG2 inh | Autophagy mod | MT stabilize HCS | bCat nuc transl | ABCB1 block
O=C(O)c1ccccc1Nc1ccc([N+](=O)[O-])cc1 | 37* | 2 | i | 7 | 6 | 1
Clc1ccc(/C=N/Nc2nnc(Cl)c3ccccc23)cc1 | -17 | 18 | + | 1 | · | 0
Cn1c(N)c(C(=O)COC(=O)CCCc2nc3ccccc3s2)c(=O)n(C)c1=O | 18 | 5 | + | 3 | -2 | 1
CCOC(=O)c1c(C)c(C(=O)Nc2ccc3c(c2)OCCO3)c(C)n1CC | -3 | 53 | i | 31* | 0 | 3
O=C(Nc1ccc(OCc2ccccc2)cc1)c1ccccc1 | -10 | 0 | i | 3 | -4 | 0
CCOC(=O)Cc1nc2ccccc2o1 | 4 | 3 | i | 1 | · | 1
Cc1nn(CC#N)c(=O)n1-c1ccc(Cl)cc1 | 7 | 0 | + | 5 | -3 | 0
CCc1ccc(-n2cccc2/C=C2/C(=N)N3C(=NC2=O)SN=C3S(C)(=O)=O)cc1 | 17 | -2 | i | 3 | 0 | 0
COc1cc(C(=O)Nc2nc(-c3ccc(F)cc3)cs2)ccc1OCC(=O)N1CCOCC1 | 83* | 4 | i | 2 | 2 | ·
CSc1cccc(NC(=O)Nc2nc3c(C)cccc3s2)c1 | · | · | · | · | -1 | ·
COc1ccc(/C=N/NC(=O)CCC(=O)Nc2ccccc2)cc1OC | -10 | 11 | i | 2 | 0 | 0
CCc1nnc(NC(=O)CSc2nnc(-c3ccccc3O)n2-c2ccc(C)cc2C)s1 | 11 | 5 | i | 38* | 0 | 1
Cc1cc(C)c2c(c1)N[C@H](c1cccs1)[C@@H]1CCO[C@H]21 | · | · | · | · | 1 | ·
Cn1cc(Br)c(C(=O)Nc2ncc(Br)s2)n1 | -13 | 1 | + | 3 | 0 | 0
CC1(C(=O)Nc2ccccc2)Cc2ccccc2C(=O)O1 (stereo not given) | 5 | 1 | + | 1 | 0 | 0
C=CCOC(=O)C1=C(C)NC(SCC(=O)Nc2ccc(C)c(Cl)c2)=C(C#N)C1c1ccco1 (stereo not given) | -23 | -2 | + | 9 | -8 | -1
CC(Oc1ccccc1)C(=O)N1CCN=C1SCc1ccccc1F (stereo not given) | · | · | · | · | -3 | ·
Cc1ccc(-c2cc(NC(=O)CCl)n(-c3ccccc3)n2)cc1 | -30 | 27 | + | 1 | 0 | -1
CCn1c2ccccc2c2cc(NC(=O)CSc3nnc(-c4cccc(C)c4)o3)ccc21 | -5 | -2 | i | 13 | · | -1
CCCCCCOc1ccc(/C(C)=N/NC2=NCCN2)cc1[N+](=O)[O-] | -22 | 10 | + | 4 | 4 | 0
O=c1[nH]c2cc([N+](=O)[O-])c([N+](=O)[O-])cc2[nH]c1=O | 5 | 4 | i | 2 | 0 | 0
CC1CCN(Cc2c(O)ccc3c(=O)c(-c4nc5ccccc5s4)c(N)oc23)CC1 | 0 | 0 | + | 3 | -1 | 0
NC(=S)Nc1ncc(CCN2CCOCC2)c(-c2ccc(F)cc2)n1 | 6 | 7 | i | 3 | -4 | 2
CCOc1ccc(-c2nc(-c3ccc(OC)cc3)no2)cc1OCC | 0 | 8 | i | 2 | -1 | 0
